The source of these data is ChEMBL document CHEMBL3421632, “Rational design of triazololipopeptides analogs of kisspeptin inducing a long-lasting increase of gonadotropins” (J Med Chem, 2015).

The source made the active and inactive calls. The calls are words filed in the database; no cut-off is given here. *1 amine or outer side, *2 acyl side, *3 side chain or, on linkers, in order; H or OH if unused. Where a SMILES comes first, the peptide text is derived from it. Side-chain parts run from the residue outwards. [ ]: non-standard residue; d: D form. The star is where a group is joined. Glyψ(1,4-Tz)Leu = CC(C)C[C@@H](C(=O)[*:2])n1cc(CN[*:1])nn1; X1 = O=C(Cn1cc([C@H](Cc2ccccc2)N[*:1])nn1)[*:2]; γGlu = O=C(O)[C@H](CCC(=O)[*:2])N[*:1]; Palmitoyl = CCCCCCCCCCCCCCCC(=O)*; azaGly = NNC(=O)O

The target of series [1] is T1, KiSS-1 receptor (Homo sapiens, UniProt Q969F8). The series can be described thus: Agonist activity at human wild-type KISS1R expressed in HEK293 cells assessed as induction of intracellular Ca2+ mobilization after 30 mins by Fluo4 NW Ca2+ assay. The class given is functional, cell-based. Put shortly:
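HEK293 stably expressing HA-tagged wild-type human KISS1R, plated 40 000 cells/well 48 h prior. Loaded with Fluo4 NW dye 30 min at 37 °C plus 30 min at rt. Basal read 5× at 7 s intervals, compound added (final 1 pM–1 μM), Ca2+ followed 7 min. Mean basal subtracted, AUC plotted against concentration, sigmoid fit gives EC50. Nontransfected HEK293 served as control.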
Background: A change in cytosolic calcium serves as a functional read-out for many receptors and channels.

Series [2] in a line: Stability in Ile-de-France ewe serum assessed as intact compound level at 50 uM incubated for 6 hrs by HPLC method. The class given is ADME, cell-free, Ovis aries. Conditions: female, sheep, read-out: Stability. Put shortly:
(§1)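 Ile-de-France ewe serum, stored at −20 °C and preheated 30 min at 39 °C. Peptide at 50 μM final, with L-phenylalaninol internal calibrator, incubated at 39 °C. Proteins precipitated with MeCN and spun; supernatant run on RP-HPLC (2–52% MeCN/0.1% TFA over 5 min, UV 214 nm, plus MS). Intact peak given as % of t = 0 area; five independent experiments.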

The nature of series [3]: Drug metabolism in Ile-de-France ewe serum assessed as cleavage at C and N-termini of azaGly bond at 50 uM incubated for 6 hrs by LC-MS method. In kind it is ADME, cell-free, Ovis aries. Conditions: sheep.
For series [4], the system named is Ovis aries. Put plainly: Increase in maximal amplitude of plasma LH level in anoestrus Ile-de-France ewe at 5 nmol, iv by radioimmunoassay (reference value: 0.6 +/- 0.5 ng/ml). The class given is functional. Put shortly: (§2)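 Intact acyclic anoestrous Ile-de-France ewes (3–5 y, 55–70 kg), jugular catheter placed the day before. Single iv bolus of 1–15 nmol/ewe. Basal LH taken every 10 min for 30 min, then every 10 min for 2 h, every 20 min for 4 h, then hourly. Plasma LH by RIA (1051-CY-LH standard, sensitivity 0.1 ng/mL). Peak, duration and AUC derived; mean ± SEM, N = 4–6.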

Series [5] can be described thus: Stability in Ile-de-France ewe serum assessed as intact compound level at 50 uM incubated for 1 hr by HPLC method. To be noted: sheep, BLD = below limit of detection. In kind it is ADME, cell-free, Ovis aries. The procedure, abridged: as §1
In series [6] the test system is Ovis aries. Put plainly: Increase in time duration of increase of plasma LH level in anoestrus Ile-de-France ewe at 1 to 15 nmol, iv by radioimmunoassay. In kind it is functional, organism-based. The procedure, abridged:
as §2

Series [7] has as its target Neuropeptide FF receptor 1 (Homo sapiens, UniProt Q9GZQ6). The series can be described thus: Agonist activity at human NPFF1R expressed in CHO cells assessed as effect on forskolin-induced cAMP accumulation after 15 mins by luminescence based assay. The class given is functional, cell-based. Put shortly:
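CHO cells stably expressing hNPFF1R (Gαi-coupled), transfected with GloSensor; seeded 30 000 cells/well 24 h before, PBS-washed twice, loaded with GloSensor cAMP reagent 2 h. Compound added, luminescence read 15 min, then 300 nM forskolin + 0.25 mM IBMX added and read a further 120 min. Signal AUC plotted against concentration, sigmoid fit for EC50.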
On the technique in general: Changes in cAMP serve as a functional read-out for many G protein-coupled receptors.

The subject of series [8] is Ovis aries. The series can be described thus: Increase in total plasma LH level in anoestrus Ile-de-France ewe at 1 to 15 nmol, iv by radioimmunoassay. In kind it is functional, organism-based. The procedure, abridged:
as §2

In series [9] the test system is Ovis aries. Put plainly: Increase in maximal amplitude of plasma LH level in anoestrus Ile-de-France ewe at 5 nmol, iv by radioimmunoassay (reference value: 0.4 +/- 0.2 ng/ml). In kind it is functional. The procedure, abridged: as §2
Series [10] relates to Ovis aries. Put plainly: Increase in maximal amplitude of plasma LH level in anoestrus Ile-de-France ewe at 1 to 15 nmol, iv by radioimmunoassay. The class given is functional, organism-based. The procedure, abridged:
as §2

Another series is filed under the species Homo sapiens. Put plainly: Selectivity index, ratio of EC50 for human NPFF1R to EC50 for human wild-type KISS1R.
The test system of series [11] is Ovis aries. Put plainly: Increase in total plasma LH level in anoestrus Ile-de-France ewe at 5 nmol, iv by radioimmunoassay. In kind it is functional, organism-based. The procedure, abridged:
as §2

For series [12], the target named is T1, KiSS-1 receptor. The series can be described thus: Potency index, ratio of EC50 for KP10 to EC50 for compound for agonist activity at human wild-type KISS1R expressed in HEK293 cells assessed as induction of intracellular Ca2+ mobilization after 30 mins by Fluo4 NW Ca2+ assay. The class given is functional, cell-based. Put shortly: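 Ratio of KP10 EC50 to analog EC50, both measured by Fluo4 NW Ca2+ mobilization in HEK293 cells stably expressing HA-tagged human KISS1R. AUC from 7 min of monitoring, concentrations 1 pM–1 μM, sigmoid fit.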

For series [13], the system named is Ovis aries. The series can be described thus: Increase in duration of increase of plasma LH level in anoestrus Ile-de-France ewe at 5 nmol, iv by radioimmunoassay. In kind it is functional. The procedure, abridged:
as §2

Series [14] in a line: Drug metabolism in Ile-de-France ewe serum treated with 50 uM Ac-Tyr-Asn-Trp-Asn-Ser-Phe-azaGly-Leu-Arg-Tyr-NH2 assessed as retention time incubated for 6 hrs by LC-MS method. In kind it is ADME, cell-free, Ovis aries. To be noted: sheep.

T1 sequence (Q969F8 whole entry): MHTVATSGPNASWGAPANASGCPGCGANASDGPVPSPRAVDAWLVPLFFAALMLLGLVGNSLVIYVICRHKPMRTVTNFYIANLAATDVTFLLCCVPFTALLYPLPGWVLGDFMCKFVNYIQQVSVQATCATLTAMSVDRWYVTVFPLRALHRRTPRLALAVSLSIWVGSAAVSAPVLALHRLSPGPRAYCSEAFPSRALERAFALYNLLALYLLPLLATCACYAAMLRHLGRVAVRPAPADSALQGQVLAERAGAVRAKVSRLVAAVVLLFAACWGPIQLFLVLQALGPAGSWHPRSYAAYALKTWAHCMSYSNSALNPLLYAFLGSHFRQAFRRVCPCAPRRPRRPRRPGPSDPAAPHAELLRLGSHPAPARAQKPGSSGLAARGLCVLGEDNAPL
Chain of Neuropeptide FF receptor 1 (Q9GZQ6 whole entry): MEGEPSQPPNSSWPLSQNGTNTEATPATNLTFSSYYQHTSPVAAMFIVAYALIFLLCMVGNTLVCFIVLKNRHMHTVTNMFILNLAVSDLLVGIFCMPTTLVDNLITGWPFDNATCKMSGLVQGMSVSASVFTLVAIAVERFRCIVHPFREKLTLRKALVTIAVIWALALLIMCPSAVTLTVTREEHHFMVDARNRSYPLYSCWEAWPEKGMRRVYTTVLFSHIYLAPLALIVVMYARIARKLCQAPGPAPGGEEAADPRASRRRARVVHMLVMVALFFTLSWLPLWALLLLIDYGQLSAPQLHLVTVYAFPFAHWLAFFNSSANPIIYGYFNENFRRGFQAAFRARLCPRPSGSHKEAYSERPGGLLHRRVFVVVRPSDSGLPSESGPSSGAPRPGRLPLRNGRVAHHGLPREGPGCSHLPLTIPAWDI

A word on the EC50: it is the midpoint of the concentration-response curve. As for `CCCCCCCCCCCCCCCC(=O)N[C@@H](CCC(=O)NCCCC[C@H](NC(=O)[C@H](CC(N)=O)NC(=O)[C@H](Cc1ccc(O)cc1)NC(C)=O)C(=O)N[C@@H](CC(N)=O)C(=O)N[C@@H](CO)C(=O)N[C@@H](Cc1ccccc1)C(=O)NCc1cn([C@@H](CC(C)C)C(=O)N[C@@H](CCCNC(=N)N)C(=O)N[C@@H](Cc2ccc(O)cc2)C(N)=O)nn1)C(=O)O` (Ac-YNK([γGlu-Palmitoyl])NSF[Glyψ(1,4-Tz)Leu]RY-NH2), the EC50 at KiSS-1 receptor [1] stood at 216 nM.
`CC(=O)N[C@@H](Cc1ccc(O)cc1)C(=O)N[C@@H](CC(N)=O)C(=O)N[C@@H](Cc1c[nH]c2ccccc12)C(=O)N[C@@H](CC(N)=O)C(=O)N[C@@H](CO)C(=O)N[C@@H](Cc1ccccc1)C(=O)NNC(=O)N[C@@H](CC(C)C)C(=O)N[C@@H](CCCNC(=N)N)C(=O)N[C@@H](Cc1ccc(O)cc1)C(N)=O` (Ac-YNWNSF[azaGly]LRY-NH2): the EC50 at KiSS-1 receptor [1] is 0.006 nM. In [2], the remaining at 6 h, 50 µM turned out to be 8.4%. Further, the Drug metabolism entry in series [3] is listed as “metabolite_detected”.
Turning to Ac-YNWNK(Ac)FGLRY-NH2, the EC50 on KiSS-1 receptor [1] is 7.2 nM.
For the compound `CCCCCCCCCCCCCCCC(=O)NCCCC[C@H](NC(=O)[C@H](CC(N)=O)NC(=O)[C@H](Cc1ccc(O)cc1)NC(C)=O)C(=O)N[C@@H](CC(N)=O)C(=O)N[C@@H](CO)C(=O)N[C@@H](Cc1ccccc1)C(=O)NCC(=O)N[C@@H](CC(C)C)C(=O)N[C@@H](CCCNC(=N)N)C(=O)N[C@@H](Cc1ccc(O)cc1)C(N)=O` (Ac-YNK(Palmitoyl)NSFGLRY-NH2), on KiSS-1 receptor [1], the EC50 was over 500 nM.
As for H-YNWNSFGLRY-NH2, at KiSS-1 receptor [1], the EC50 turned out to be 2.5 nM. The compound further registered an Activity in the series on Ovis aries [4] of 3.3 ng/mL. The Stability entry in series [5] is “BLD”.
Consider `CC(=O)N[C@@H](Cc1ccc(O)cc1)C(=O)N[C@@H](CC(N)=O)C(=O)N[C@@H](Cc1c[nH]c2ccccc12)C(=O)N[C@@H](CC(N)=O)C(=O)N[C@@H](CO)C(=O)N[C@@H](Cc1ccccc1)c1cn(Cc2cn([C@@H](CC(C)C)C(=O)N[C@@H](CCCNC(=N)N)C(=O)N[C@@H](Cc3ccc(O)cc3)C(N)=O)nn2)nn1`, for which the EC50 at KiSS-1 receptor [1] turned out to be 120 nM. The remaining at 6 h, 50 µM in [2] amounted to 50.7%.
Consider `CCCCCCCCCCCCCCCC(=O)NCCCC[C@H](NC(=O)[C@H](Cc1ccc(O)cc1)NC(C)=O)C(=O)N[C@@H](Cc1c[nH]c2ccccc12)C(=O)N[C@@H](CC(N)=O)C(=O)N[C@@H](CO)C(=O)N[C@@H](Cc1ccccc1)C(=O)NCC(=O)N[C@@H](CC(C)C)C(=O)N[C@@H](CCCNC(=N)N)C(=O)N[C@@H](Cc1ccc(O)cc1)C(N)=O` (Ac-YK(Palmitoyl)WNSFGLRY-NH2), for which the EC50 on KiSS-1 receptor [1] was determined as 182 nM.
Regarding `CC(=O)N[C@@H](Cc1ccc(O)cc1)C(=O)N[C@@H](CC(N)=O)C(=O)N[C@@H](Cc1c[nH]c2ccccc12)C(=O)N[C@@H](CC(N)=O)C(=O)N[C@@H](CO)C(=O)N[C@@H](Cc1ccccc1)C(=O)NCc1cn([C@@H](CC(C)C)C(=O)N[C@@H](CCCNC(=N)N)C(=O)N[C@@H](Cc2ccc(O)cc2)C(N)=O)nn1` (Ac-YNWNSF[Glyψ(1,4-Tz)Leu]RY-NH2), the outcome with Ovis aries [6], with Ovis aries [8], in the series on Ovis aries [10] and with Ovis aries [11] was Active. The results for the EC50 (in [7]; on KiSS-1 receptor [1]) were over 5000 nM and 0.07 nM, respectively. For the same compound, the Activity in the series with Ovis aries [9] was 5.4 ng/mL. Also, the Ratio EC50 is over 10000 in the series filed under Homo sapiens and 30 on KiSS-1 receptor [12]. Besides, in series [2], the remaining at 6 h, 50 µM was found to be 40.8%. Besides, the “fold change (FC)” value in the series with Ovis aries [13] is listed as over 2.
In the case of Ac-K(Ac)NWNSFGLRY-NH2, the EC50 at KiSS-1 receptor [1] is 0.9 nM.
As to `CCCCCCCCCCCCCCCC(=O)N[C@@H](CCC(=O)NCCCC[C@H](NC(=O)[C@H](Cc1ccc(O)cc1)NC(C)=O)C(=O)N[C@@H](Cc1c[nH]c2ccccc12)C(=O)N[C@@H](CC(N)=O)C(=O)N[C@@H](CO)C(=O)N[C@@H](Cc1ccccc1)C(=O)NCC(=O)N[C@@H](CC(C)C)C(=O)N[C@@H](CCCNC(=N)N)C(=O)N[C@@H](Cc1ccc(O)cc1)C(N)=O)C(=O)O` (Ac-YK([γGlu-Palmitoyl])WNSFGLRY-NH2), the EC50 at KiSS-1 receptor [1] worked out at 2.9 nM.
For Ac-YNK(Ac)NSFGLRY-NH2, the concentration giving a half-maximal response (EC50) at KiSS-1 receptor [1] came out at 0.08 nM.
As to `CC(=O)N[C@@H](Cc1ccc(O)cc1)C(=O)N[C@@H](CC(N)=O)C(=O)N[C@@H](Cc1c[nH]c2ccccc12)C(=O)N[C@@H](CC(N)=O)C(=O)N[C@@H](CO)C(=O)N[C@@H](Cc1ccccc1)c1cn(CC(=O)N[C@@H](CC(C)C)C(=O)N[C@@H](CCCNC(=N)N)C(=O)N[C@@H](Cc2ccc(O)cc2)C(N)=O)nn1` (Ac-YNWNS[X1]LRY-NH2), the EC50 at KiSS-1 receptor [1] was found to be 0.6 nM. Besides, the remaining at 6 h, 50 µM in [2] amounted to 61.4%.
Take Ac-YNWK(Ac)SFGLRY-NH2: the half-maximal effective concentration (EC50) on KiSS-1 receptor [1] stood at 13.9 nM.
Turning to Ac-YNWNSF-OH, in series [14], the Retention_time was 9.51 min.
As to `CC(C)C[C@H](N)C(=O)N[C@@H](CCCNC(=N)N)C(=O)N[C@@H](Cc1ccc(O)cc1)C(N)=O` (H-Leu-Arg-Tyr-NH2), in series [14], the Retention_time was found to be 7.57 min.
For the compound Ac-YNWNSFGLRY-NH2, the EC50 in series [7] is over 5000 nM; at KiSS-1 receptor [1] it was 0.07 nM. Further, the Ratio EC50 in the series filed under Homo sapiens is over 10000. The outcome in the series with Ovis aries [11] and with Ovis aries [13] was Active. The remaining at 6 h, 50 µM in series [2] is 2.6%. This compound also returned an Activity in the series on Ovis aries [4] of 3.9 ng/mL.
For the compound `CCCCCCCCCCCCCCCC(=O)N[C@@H](CCC(=O)NCCCC[C@H](NC(=O)[C@H](CC(N)=O)NC(=O)[C@H](Cc1ccc(O)cc1)NC(C)=O)C(=O)N[C@@H](CC(N)=O)C(=O)N[C@@H](CO)C(=O)N[C@@H](Cc1ccccc1)C(=O)NCC(=O)N[C@@H](CC(C)C)C(=O)N[C@@H](CCCNC(=N)N)C(=O)N[C@@H](Cc1ccc(O)cc1)C(N)=O)C(=O)O` (Ac-YNK([γGlu-Palmitoyl])NSFGLRY-NH2), the EC50 at KiSS-1 receptor [1] stood at 24.4 nM.
For the compound Ac-YK(Ac)WNSFGLRY-NH2, on KiSS-1 receptor [1], the EC50 came out at 0.1 nM.
